Source: ChEMBL document CHEMBL2321791, “A new cytotoxic quinolone alkaloid and a pentacyclic steroidal glycoside from the stem bark of Crataeva nurvala: study of anti-proliferative and apoptosis inducing property” (Eur J Med Chem, 2013)
Activity calls are given as the source filed them. The rule behind the calls is not given here.

Tests used:
PC-3 [1] = assay: Inhibition of cell migration in human PC3 cells at 50 uM for 24 hrs by wound healing assay; type: functional, cell-based
Method in brief: (§1)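 Wound-healing (scratch) assay. Cells were seeded at 5.5 × 10⁵ cells/well in 6-well plates and grown overnight to a confluent monolayer. After 24 h serum starvation, the monolayer was scratched with a pipette tip, washed with serum-free medium and photographed at 0 h. Cells were then treated for 24 h in 1% serum medium with compound or DMSO vehicle. Scratched area was quantified in three random fields per treatment across three independent experiments.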

PC-3 [2] = assay: Inhibition of colony formation in human PC3 cells at sub-lethal dose measured after 5 days by colony formation assay; type: functional, cell-based
Method in brief: (§2)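 Clonogenic assay. Cells were seeded at 1 × 10³ cells/well in 6-well plates, and the medium was replaced after 24 h. Cells were then exposed to various concentrations of compound, alongside DMSO vehicle, for 5 days at 37 °C in 5% CO₂. Colonies were fixed with 4% paraformaldehyde, stained with 0.5% crystal violet, then counted and averaged over randomly chosen fields (n = 3).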

PC-3 [3] = assay: Inhibition of cell migration in human PC3 cells at 80 uM for 24 hrs by wound healing assay; type: functional, cell-based; method in brief: as §1
HeLa [4] = assay: Inhibition of colony formation in human HeLa cells at sub-lethal dose measured after 5 days by colony formation assay; type: functional, cell-based; method in brief: as §2
HeLa [5] = assay: Cytotoxicity against human HeLa cells at 50 uM measured after 48 hrs by MTT assay; type: cell-based
Method in brief: (§3)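 MTT viability assay. Cells were plated at 3 × 10³ cells/well and treated in triplicate with a range of concentrations, with final DMSO at 0.2%. After 48 h incubation, MTT (0.5 mg/mL) was added for a further 4 h at 37 °C. Formazan was read by optical density at 570 nm and percentage viability calculated.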

HeLa [6] = assay: Cell cycle arrest in human HeLa cells assessed as cells at G1 phase at 50 uM measured after 24 hrs by propidium iodide/FACS analysis (reference value: 14.7%); type: functional
HeLa [7] = assay: Cell cycle arrest in human HeLa cells assessed as cells at G0 phase at 50 uM measured after 24 hrs by propidium iodide/FACS analysis (reference value: 68.6%); type: functional
PC-3 [8] = assay: Cytotoxicity against human PC3 cells at 50 uM measured after 48 hrs by MTT assay; type: cell-based; conditions: pc-3, 48 h; method in brief: as §3
MCF7 [9] = assay: Inhibition of cell migration in human MCF7 cells at 80 uM for 24 hrs by wound healing assay; type: functional, cell-based; method in brief: as §1
HeLa [10] = assay: Inhibition of colony formation in human HeLa cells measured after 5 days by colony formation assay; type: functional, cell-based; method in brief: as §2
HeLa [11] = assay: Inhibition of cell migration in human HeLa cells at 80 uM for 24 hrs by wound healing assay; type: functional, cell-based; method in brief: as §1
HeLa [12] = assay: Inhibition of cell migration in human HeLa cells at 50 uM for 24 hrs by wound healing assay; type: functional, cell-based; method in brief: as §1
MCF7 [13] = assay: Inhibition of cell migration in human MCF7 cells at 50 uM for 24 hrs by wound healing assay; type: functional, cell-based; method in brief: as §1
PC-3 [14] = assay: Cytotoxicity against human PC3 cells; type: functional, cell-based; method in brief: as §3
MCF7 [15] = assay: Cytotoxicity against human MCF7 cells; type: functional, cell-based; method in brief: as §3
HeLa [16] = assay: Cytotoxicity against human HeLa cells; type: functional, cell-based; method in brief: as §3
HeLa [17] = assay: Cell cycle arrest in human HeLa cells assessed as cells at G1 phase at 1 uM measured after 24 hrs by propidium iodide/FACS analysis (reference value: 14.7%); type: functional
HeLa [18] = assay: Cell cycle arrest in human HeLa cells assessed as cells at G0 phase at 1 uM measured after 24 hrs by propidium iodide/FACS analysis (reference value: 68.6%); type: functional

Compound	Activity (PC-3 [1])	Activity (PC-3 [2])	Activity (PC-3 [3])	Activity (HeLa [4])	Activity (HeLa [5])	Activity (HeLa [6]) [%]	Activity (HeLa [7]) [%]	Activity (PC-3 [8])	Activity (MCF7 [9])	Activity (HeLa [10])	Activity (HeLa [11])	Activity (HeLa [12])	Activity (MCF7 [13])	Activity (PC-3 [14])	Activity (MCF7 [15])	Activity (HeLa [16])	Activity (HeLa [17]) [%]	Activity (HeLa [18]) [%]
CCn1cc(-c2ccccc2)c(=O)c2c(OC)cc(OC)cc21 [CRATAEMINE]	Active	Active	Active	Active	Non-toxic	17.2	76.8	Non-toxic	inactive	Dose-dependent effect	Active	Active	inactive	–	–	–	–	–
COc1cc(OC)c2c(=O)c(-c3ccccc3)cn(C)c2c1	–	–	–	–	–	–	–	–	–	–	–	–	–	inactive	inactive	inactive	–	–
CC(C)[C@@H]1CC[C@@H](C)[C@H]2[C@@H]1C[C@H]1[C@@H]3CC=C4C[C@@H](O[C@@H]5O[C@H](CO)[C@@H](O)[C@H](O)[C@H]5O)CC[C@]4(C)[C@H]3CC[C@]21C [CRATAENOSIDE]	Active	Active	Active	Active	Non-toxic	22.5	63.5	Non-toxic	inactive	Dose-dependent effect	Active	Active	inactive	–	–	–	–	–
COc1cc(OC)c2c(O)c(-c3ccccc3)cnc2c1	–	–	–	–	–	–	–	–	–	–	–	–	–	inactive	inactive	inactive	–	–
CC[C@@]1(O)C(=O)OCc2c1cc1n(c2=O)Cc2cc3ccccc3nc2-1 [CAMPTOTHECIN]	–	–	–	–	–	–	–	–	–	–	–	–	–	–	–	–	17.7	68.6
